Organism: Mus musculus
Assay: Inhibition of murine splenocyte proliferation; call rule not given here
Format: functional
Summary of the method: (§1)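 Spleens from 8-week-old female BALB/c mice were made into single-cell suspensions and the red cells lysed (Tris/NH4Cl, pH 7.2). Cultured at 100 000 cells per well in complete T-cell medium with ConA 1 μg/mL and doubling-down dilutions of compound from 1 mM to 0.1 μM, 48 h at 37 °C, 5% CO2. Then 0.25 μCi [³H]-thymidine was added for 24 h and uptake counted; IC50 derived.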

**Q.** `CCCCCCCCC(=O)CC(=O)N[C@H]1CCOC1=O` was tested. Which IC50 did it give?
**A.** 8.9 µM

**Q.** For `CCCCCCCCCC(=O)CC(=O)N[C@@H](CCO)C(=O)OC`, which IC50 is on record?
**A.** 53 µM

**Q.** Which IC50 does the source give for `C=CCCCCCCCCC(=O)CC(=O)N[C@H]1CCOC1=O` here?
**A.** 7 µM

**Q.** With `CCCCCC(=O)CC(=O)N[C@H]1CCOC1=O` as the compound, how does the IC50 read?
**A.** 400 µM

**Q.** With `CCCCCCCC(=O)CC(=O)N[C@H]1CCOC1=O` as the compound, how does the IC50 read?
**A.** 21 µM

**Q.** With `CCCCCCCCCCCC(=O)CC(=O)N[C@H]1CCOC1=O` as the compound, how does the IC50 read?
**A.** 6.3 µM

**Q.** With `CCCCCCCCCC(=O)CC(=O)N[C@H]1CCOC1=O` as the compound, how does the IC50 read?
**A.** 4 µM

**Q.** `CCCCCC(C)CCC(=O)CC(=O)N[C@H]1CCOC1=O` (some centres undefined) was tested. Which IC50 did it give?
**A.** 5 µM

**Q.** How did the IC50 turn out when `O=C(CCCCCCCCCCBr)CC(=O)N[C@H]1CCOC1=O` was run?
**A.** 3 µM

**Q.** With `CCCCCCCCCC(O)CC(=O)N[C@H]1CCOC1=O` (some centres undefined) as the compound, how does the IC50 read?
**A.** 12.5 µM

**Q.** `CCCCCCCCCCCC(O)CC(=O)N[C@H]1CCOC1=O` (some centres undefined) was tested. Which IC50 did it give?
**A.** 7 µM

**Q.** Which IC50 does the source give for `CCCCCCCCCCCC(=O)N[C@H]1CCOC1=O` here?
**A.** 52 µM

**Q.** `COC(=O)CCCCCCCCCC(=O)CC(=O)N[C@H]1CCOC1=O` was tested. Which IC50 did it give?
**A.** 60 µM

**Q.** How did the IC50 turn out when `O=C(CCCCCCCCCBr)CC(=O)N[C@H]1CCOC1=O` was run?
**A.** 6 µM

**Q.** For `CCCCCCCCCCC(=O)CC(=O)N[C@H]1CCOC1=O`, which IC50 is on record?
**A.** 4.3 µM

**Q.** With `CCCCCCCCCC(=O)N[C@H]1CCOC1=O` as the compound, how does the IC50 read?
**A.** 33 µM

**Q.** How did the IC50 turn out when `CCCCCCCCCC(=O)CC(=O)NC1CCSC1=O` (centres undefined) was run?
**A.** 150 µM

**Q.** Which IC50 does the source give for `O=C(CCCCCCCCCO)CC(=O)N[C@H]1CCOC1=O` here?
**A.** 8 µM

**Q.** `CCC/C=C/CCCCCCC(=O)CC(=O)N[C@H]1CCOC1=O` was tested. Which IC50 did it give?
**A.** 15 µM

**Q.** With `CCCCCC/C=C\CCCC(=O)CC(=O)N[C@H]1CCOC1=O` as the compound, how does the IC50 read?
**A.** 17 µM

**Q.** For `C=CCCCCCCCCCC(=O)CC(=O)N[C@H]1CCOC1=O`, which IC50 is on record?
**A.** 10 µM

**Q.** `CCCCCCCCCCC(=O)N[C@H]1CCOC1=O` was tested. Which IC50 did it give?
**A.** 90 µM

Organism: Mus musculus
Assay: Inhibition of murine splenocyte proliferation; Not active
Format: functional
Summary of the method: as §1

**Q.** Which IC50 does the source give for `CCCCCCCCCC(=O)CC(N)=O` here?
**A.** Not Active

**Q.** `O=C(O)CCCCCCCCCCC(=O)CC(=O)N[C@H]1CCOC1=O` was tested. Which IC50 did it give?
**A.** Not Active
